# Assay outcomes from PubChem.
# The list is not random: actives were taken first. Their share in the collection is about 2%.
# NR2E3 ag-1: agonists of human nuclear receptor NR2E3; Q9Y5X4; GST-NR2E3/biotin-RetCOR TR-FRET, 1536-well; inhibition of corepressor binding, % at 4.78 µM; actives 0.12% (n = 320,000); AID 2300;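 active means percent inhibition above the cutoff of mean plus 3 SD of all tested compounds, set per screening campaign, cut at about 20% in these data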;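 further: 0% = DMSO wells and 100% = biotin wells as full block of FRET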
# Target sequence (Q9Y5X4 whole entry, looked up): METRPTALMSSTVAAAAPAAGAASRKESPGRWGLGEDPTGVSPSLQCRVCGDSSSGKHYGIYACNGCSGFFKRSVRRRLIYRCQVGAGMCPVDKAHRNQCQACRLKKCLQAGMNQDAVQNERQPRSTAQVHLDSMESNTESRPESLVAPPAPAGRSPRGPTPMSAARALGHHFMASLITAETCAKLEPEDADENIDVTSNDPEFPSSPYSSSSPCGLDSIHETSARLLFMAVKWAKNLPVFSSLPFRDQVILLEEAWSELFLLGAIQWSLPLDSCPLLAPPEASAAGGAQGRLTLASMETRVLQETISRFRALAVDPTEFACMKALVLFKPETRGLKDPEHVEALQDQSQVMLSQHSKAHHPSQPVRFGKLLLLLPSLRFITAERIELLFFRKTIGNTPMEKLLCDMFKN
#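 Test system – NR2E3–RetCOR corepressor complex · Quantity – NR2E3 fusion 1.35 nM · Buffer or medium – Tris pH 7.5 · Incubation – Compound–protein incubation for 5 h at 4 °C · Technique – TR-FRET, Eu(K)-anti-GST donor, streptavidin-D2 acceptor, ex 340, em 617/671 nm · Evaluation – percent inhibition of 671/617 nm emission ratio versus biotin and DMSO controls · Plate – 1536-well format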
# LMP1 NFkB inh: reduces LMP1-driven NF-kappaB luciferase signal | LMP1-induced NF-kappaB luciferase reporter cells, luminescence | inhibition, % at 12.5 µM | actives 0.69% (n = 350,000) | AID 504558; in the data active means inhibition above about 41%;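 further: 0% = neutral control wells and 100% = reference inhibitor control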
# HIF activator: HIF pathway transcriptional activation | U2OS HRE-luciferase reporter, luminescence; normalized: DMSO 0%, desferrioxamine 100% | activation, % at 7.5 µM (by protocol) | actives 0.32% (n = 300,000);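 active means mean activation of at least 10% of the iron chelator positive control signal, with at least half of replicates also reaching 10%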
# TROY NFkB inh: blocks TROY-dependent signaling in reporter cells. Q293 LMP1-TROYcd NF-kB luciferase reporter, 4 h. AID 1347056. actives 0.98% (n = 360,000). inhibition, % at 10 µM;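 active means compounds whose plate-normalised and pattern-corrected inhibition of the luciferase reporter signal at the single screening dose is 50% or more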
# NR2E3 ag-2: agonists of human NR2E3 nuclear receptor | inhibition of corepressor binding, % at 3.98 µM | AID 602229 | CHO-S Gal4-NCOR/VP16-NR2E3 two-hybrid, luciferase | actives 0.35% (n = 360,000);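 active means inhibition above the mean of all tested compounds plus 3 SD, cut at about 70% in these data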;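 further: 0% = DMSO with NR2E3 transfected cells and 100% = cells lacking NR2E3 construct; higher means lower luciferase signal from less NR2E3 corepressor binding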
# NR2E3 ag conf: confirmation of human NR2E3 agonists; AID 624378; shares compounds with NR2E3 ag-2; CHO-S mammalian two-hybrid NR2E3-NCOR, luciferase luminescence; inhibition, % at 3.98 µM; actives 51% (n = 2,300);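 active means average inhibition above a cutoff equal to the mean inhibition of all tested compounds plus one SD, cut at about 70% in these data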;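 further: 0% = DMSO in NR2E3 cells and 100% = DMSO in cells lacking NR2E3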
# GAL4-VP16 luc: counter-screen for NR2E3 agonists: GAL4-VP16 reporter inhibitors; shares compounds with NR2E3 ag-2; CHO-S GAL4-VP16 luciferase reporter, luminescence; inhibition, % at 3.98 µM; actives 29% (n = 2,300);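 active means mean inhibition above a cutoff equal to the average over all tested compounds plus one standard deviation, cut at about 70% in these data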;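 further: luciferase from a UAS reporter driven by GAL4-VP16 transactivation; 0% = DMSO with VP16-transfected cells and 100% = DMSO with cells lacking VP16; higher means less reporter light so more repression of VP16 activity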
# * = called active by the depositor; . = no result given.
SMILES,NR2E3 ag-1,LMP1 NFkB inh,HIF activator,TROY NFkB inh,NR2E3 ag-2,NR2E3 ag conf,GAL4-VP16 luc
Cc1cccc(-n2ncc3c(N(C)C4CCCCC4)ncnc32)c1,-1,37,-2,88*,73*,46,44
Cc1ccc(/C(O)=C2/C(=O)C(=O)N(c3ccccn3)C2c2cccc([N+](=O)[O-])c2)cc1 (stereo not drawn),4,5,0,2,-22,.,.
COc1ccccc1C(CNC(=O)CN1C(=O)NC(C)(c2ccc3ccccc3c2)C1=O)N1CCCC1 (stereo not drawn),.,-7,.,-8,11,.,.
CCc1cc(OCCCSc2nc(C)cc(=O)[nH]2)ccc1Cl,3,19,0,37,56,76*,43
Cc1ccc(-n2nnnc2SCn2nnc3ccccc3c2=O)c(C)c1,0,5,0,10,92*,89*,72*
O=C(NNC(=O)c1cc(-c2ccc(Cl)cc2)nc2ccccc12)c1csc(N2CCOCC2)n1,-2,0,0,-17,7,.,.
Oc1ccccc1-c1cc(-c2cccc(F)c2)n[nH]1,-3,-68,5,-47,-120,.,.
NC(=O)CC(NC(=O)c1ccc(Br)cc1)c1ccc(N2CCCCCC2)c([N+](=O)[O-])c1 (stereo not drawn),0,17,0,3,48,17,27
Cn1c(=O)n(C)c2cc(NS(=O)(=O)c3ccc(C(C)(C)C)cc3)ccc21,2,-18,1,6,63,82*,76*
Cc1sc2ncnc(NCC(C)(C)N3CCOCC3)c2c1C,2,-6,0,10,91*,80*,66
COc1cc(Cl)ccc1OCc1cc(C(=O)N2CCN(C)C(=O)[C@@H]2C)no1,.,-34,.,-76,-92,.,.
CC(C1CC2CCC1C2)n1c(-c2ccco2)n[nH]c1=S (stereo not drawn),-1,-3,0,6,-21,.,.
CN(C)C(=S)N=c1ssc(=S)n1Cc1cccnc1,.,6,.,6,86*,-24,-24
Cc1ccnc(NC(=O)c2cccs2)c1,0,-15,2,-42,-62,.,.
CCc1c(C)nc2nc(SCc3ccccc3Cl)[nH]n2c1=O,-3,2,-2,26,69,84*,61
O=C(OCc1ccccc1)N(CCCCN(CCCNCc1ccccc1)C(=O)OCc1ccccc1)CCCNCc1ccccc1,.,-47,.,34,48,62,26
CN(CC(=O)NCc1ccc(F)cc1)CC(=O)Nc1ccc(Cl)c(C(F)(F)F)c1,1,-1,-1,21,94*,53,49
O=S(=O)(C/C(=C/CO)S(=O)(=O)c1ccccc1)c1ccccc1,2,93*,-2,33,65,69,-4
CCN(CC(=O)Nc1ccc(NC(C)=O)cc1)C(=O)c1sc2nc3n(c(=O)c2c1C)CCC3,-2,-4,.,2,5,.,.
CC1CCCCN1S(=O)(=O)c1ccc(N(C(=O)c2cnccn2)C(C(=O)NC2CCCCC2)c2cccs2)cc1 (stereo not drawn),-2,12,0,4,58,53,-4
COc1cnc(-c2ccccn2)nc1Oc1cccc(Cl)c1,1,18,0,-11,62,15,3
CN(CC(=O)NCC(=O)Nc1ccc(F)c(F)c1F)C1CCS(=O)(=O)C1 (stereo not drawn),-1,-5,.,-4,-6,.,.
Cc1cc(C)c(OCCCn2ccnc2)c(C)c1,.,12,-17,7,-9,.,.
O=S(=O)(/C=C/C=C/S(=O)(=O)c1ccccc1)c1ccccc1,.,-10,.,46,85*,80*,29
CC(C)c1ccc(CNc2nc(NCC3CC3)nc3ccsc23)cc1,.,.,.,41,64,48,45
CCOC(=O)c1c(C)oc2c1c(C=NCc1ccccn1)c(O)c1ccccc12,.,2,.,33,-48,.,.
CC(C)NS(=O)(=O)c1ccc(OCC(=O)N2CCCC2)cc1,-4,6,0,-2,5,.,.
Cc1ccc(S(=O)(=O)NNC(=O)C2Cc3c(ccc4ccccc34)O2)cc1 (stereo not drawn),2,-2,1,29,60,8,52
CC(OC(=O)Cn1cnc2c1c(=O)n(C)c(=O)n2C)C(=O)N(C)c1ccccc1 (stereo not drawn),-4,3,1,-5,-2,.,.
